We go through two compounds from ChEMBL document CHEMBL1212762, “In vivo activity of ceftobiprole in murine skin infections due to Staphylococcus aureus and Pseudomonas aeruginosa” (Antimicrob Agents Chemother, 2010).

Data set [1] relates to Pseudomonas aeruginosa. The experiment in a line: Antimicrobial activity against Pseudomonas aeruginosa OC 4351 infected in immunocompromized SKH1 mouse assessed as log change in bacterial colony forming unit at 100 mg/kg/day, sc. The data set is classed as functional. As to conditions: route subcutaneous. In outline:
(§1)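 Female SKH1 hairless mice made neutropenic with ip cyclophosphamide (150 mg/kg 5 days and 100 mg/kg 1 day before infection). 0.2 ml s.c. Cytodex bead (0.1% vol/vol) inoculum in BHI: OC 4351 left flank, OC 4354 right flank. Drug s.c. at 1, 3, 25, 27 h postinfection. Killed at 48 h; skin homogenised in saline, plated on TSA 18 h 37°C; Δlog CFU/g versus inoculum. 5 mice/dose, run twice.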

Data set [2] has as its system Pseudomonas aeruginosa. The experiment in a line: Antimicrobial activity against Pseudomonas aeruginosa OC 4351 assessed as inhibition of growth by broth microdilution method. Format: functional. (In broth dilution the organism is exposed to a series of concentrations in liquid medium.)
In data set [3] the test system is Pseudomonas aeruginosa. The experiment in a line: Antimicrobial activity against Pseudomonas aeruginosa OC 4354 infected in immunocompromized SKH1 mouse assessed as log change in bacterial colony forming unit at 100 mg/kg/day, sc. Format: functional. As to conditions: route subcutaneous. In outline:
as §1

For data set [4], the system named is Pseudomonas aeruginosa. The experiment in a line: Antimicrobial activity against Pseudomonas aeruginosa OC 4354 assessed as inhibition of growth by broth microdilution method. The data set is classed as functional.
Data set [5] concerns Plasma. The data set can be described thus: fAUC (0-infinity) in immunocompromized SKH1 mouse plasma at 50 mg/kg, sc. The data set is classed as ADME, organism-based. Also noted: dose 50 mg/kg, route subcutaneous. The following applies: in vivo. The essentials:
(§2)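 Female SKH1 hairless mice, immunocompetent or cyclophosphamide-neutropenic, infected s.c. with MRSA OC 8525 or P. aeruginosa OC 4354 on the Cytodex beads (left flank), sterile beads on the right. Single dose 24 h later: s.c. at the nape, or linezolid 50 mg/kg oral. Plasma and skin (DMSO homogenate) sampled over time, HPLC with diode array.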

In data set [6] the test system is Pseudomonas aeruginosa. The experiment in a line: Antimicrobial activity against Pseudomonas aeruginosa OC 4354 infected in immunocompromized SKH1 mouse assessed as log change in bacterial colony forming unit at 1.6 mg/kg/day, sc. Format: functional. The following applies: route subcutaneous. In outline: as §1
For data set [7], the system named is Pseudomonas aeruginosa. The experiment in a line: Antimicrobial activity against Pseudomonas aeruginosa OC 4354 infected in immunocompromized SKH1 mouse assessed as log change in bacterial colony forming unit at 25 mg/kg/day, sc. Format: functional. The following applies: route subcutaneous. In outline: as §1
Data set [8] deals with Pseudomonas aeruginosa. The data set can be described thus: Antimicrobial activity against Pseudomonas aeruginosa OC 4354 infected in immunocompromized SKH1 mouse assessed as log change in bacterial colony forming unit at 6.2 mg/kg/day, sc. The data set is classed as functional. As to conditions: route subcutaneous. The essentials:
as §1

In data set [9] the test system is Pseudomonas aeruginosa. The data set can be described thus: Antimicrobial activity against Pseudomonas aeruginosa OC 4351 infected in immunocompromized SKH1 mouse assessed as log change in bacterial colony forming unit at 25 mg/kg/day, sc. The data set is classed as functional. As to conditions: route subcutaneous. In outline: as §1
Data set [10] deals with Plasma. The data set can be described thus: fCmax in immunocompromized SKH1 mouse plasma at 50 mg/kg, sc. The data set is classed as ADME, organism-based. Also noted: dose 50 mg/kg, route subcutaneous. The following applies: in vivo. In outline:
as §2

The subject of data set [11] is Pseudomonas aeruginosa. The experiment in a line: Antimicrobial activity against Pseudomonas aeruginosa OC 4351 infected in immunocompromized SKH1 mouse assessed as log change in bacterial colony forming unit at 1.6 mg/kg/day, sc. As to conditions: route subcutaneous. The data set is classed as functional. In outline: as §1
For data set [12], the system named is Pseudomonas aeruginosa. The data set can be described thus: Antimicrobial activity against Pseudomonas aeruginosa OC 4351 infected in immunocompromized SKH1 mouse assessed as log change in bacterial colony forming units at 25 mg/kg/day, sc. Format: functional. As to conditions: route subcutaneous. The essentials: as §1
A short description of data set [13]: Tmax in immunocompromized SKH1 mouse plasma at 50 mg/kg, sc. The data set is classed as ADME, organism-based. Also on record: dose 50 mg/kg, route subcutaneous. The essentials: as §2
The subject of data set [14] is Plasma. The data set can be described thus: fCmax in immunocompromized SKH1 mouse plasma at 12.5 mg/kg, sc. The data set is classed as ADME, organism-based. Also on record: dose 12.5 mg/kg, route subcutaneous. As to conditions: in vivo. In outline: as §2
Data set [15] is described as follows: Half life in immunocompromized SKH1 mouse plasma at 12.5 mg/kg, sc. The data set is classed as ADME, organism-based. Also noted: dose 12.5 mg/kg, route subcutaneous. The essentials:
as §2

The nature of data set [16]: fT>MIC in Pseudomonas aeruginosa OC 4351 infected sc dosed SKH1 mouse at 50 mg/kg, sc administered twice at 1 and 3 hrs after infection. Format: functional. The following applies: route subcutaneous.
Data set [17] is described as follows: fT>MIC in Pseudomonas aeruginosa OC 4351 infected sc dosed SKH1 mouse administered in 24 hrs dosing interval. The data set is classed as functional.
Data set [18] relates to Pseudomonas aeruginosa. The experiment in a line: Antimicrobial activity against Pseudomonas aeruginosa OC 4354 infected in immunocompromized SKH1 mouse assessed as lesion volume at 100 mg/kg/day, sc measured after 48 hrs postinfection (reference value: 2195 mm3). The data set is classed as functional. As to conditions: route subcutaneous.
Data set [19] is described as follows: Half life in immunocompromized SKH1 mouse plasma at 50 mg/kg, sc. Format: ADME, organism-based. Also on record: dose 50 mg/kg, route subcutaneous.
Data set [20] has as its system Pseudomonas aeruginosa. The experiment in a line: Antimicrobial activity against Pseudomonas aeruginosa OC 4354 infected in immunocompromized SKH1 mouse assessed as lesion volume at 6.2 mg/kg/day, sc measured after 48 hrs postinfection (reference value: 2195 mm3). Format: functional. The following applies: route subcutaneous.
Data set [21] can be described thus: fT>MIC in Pseudomonas aeruginosa OC 4354 infected sc dosed SKH1 mouse at 50 mg/kg, sc administered twice at 1 and 3 hrs after infection. The data set is classed as functional. As to conditions: route subcutaneous.
The subject of data set [22] is Plasma. The data set can be described thus: fAUC (0-infinity) in immunocompromized SKH1 mouse plasma at 12.5 mg/kg, sc. Format: ADME, organism-based. Also on record: dose 12.5 mg/kg, route subcutaneous. The following applies: in vivo. The essentials:
as §2

Data set [23] deals with Pseudomonas aeruginosa. The data set can be described thus: Antimicrobial activity against Pseudomonas aeruginosa OC 4354 infected in immunocompromized SKH1 mouse assessed as lesion volume at 1.6 mg/kg/day, sc measured after 48 hrs postinfection (reference value: 2195 mm3). Format: functional. The following applies: route subcutaneous.
The test system of data set [24] is Pseudomonas aeruginosa. The data set can be described thus: Antimicrobial activity against Pseudomonas aeruginosa OC 4351 infected in immunocompromized SKH1 mouse assessed as lesion volume at 100 mg/kg/day, sc measured after 48 hrs postinfection (reference value: 2234 mm3). Format: functional. The following applies: route subcutaneous.
Data set [25] can be described thus: Tmax in immunocompromized SKH1 mouse plasma at 12.5 mg/kg, sc. The data set is classed as ADME, organism-based. Also noted: dose 12.5 mg/kg, route subcutaneous. In outline: as §2
Data set [26] has as its system Pseudomonas aeruginosa. The data set can be described thus: Antimicrobial activity against Pseudomonas aeruginosa OC 4351 infected in immunocompromized SKH1 mouse assessed as lesion volume at 25 mg/kg/day, sc measured after 48 hrs postinfection (reference value: 2234 mm3). As to conditions: route subcutaneous. Format: functional.
Data set [27] has as its system Pseudomonas aeruginosa. The experiment in a line: Antimicrobial activity against Pseudomonas aeruginosa OC 4351 infected in immunocompromized SKH1 mouse assessed as lesion volume at 1.6 mg/kg/day, sc measured after 48 hrs postinfection (reference value: 2234 mm3). The following applies: route subcutaneous. The data set is classed as functional.
Data set [28] has as its system Pseudomonas aeruginosa. The experiment in a line: Antimicrobial activity against Pseudomonas aeruginosa OC 4351 infected in immunocompromized SKH1 mouse assessed as lesion volume at 6.2 mg/kg/day, sc measured after 48 hrs postinfection (reference value: 2234 mm3). The following applies: route subcutaneous. The data set is classed as functional.
Data set [29] is described as follows: fT>MIC in Pseudomonas aeruginosa OC 4354 infected sc dosed SKH1 mouse administered in 24 hrs dosing interval. Format: functional. In outline: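 Plasma levels came from female hairless SKH1 mice given single s.c. doses at the nape 24 h after flank s.c. infection with Cytodex beads. S. aureus work used immunocompetent mice. P. aeruginosa work used mice made neutropenic with cyclophosphamide i.p., 150 mg/kg at day −5 and 100 mg/kg at day −1. Drug assayed by HPLC with diode-array detection. Noncompartmental analysis.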

The subject of data set [30] is Pseudomonas aeruginosa. The experiment in a line: Antimicrobial activity against Pseudomonas aeruginosa OC 4354 infected in immunocompromized SKH1 mouse assessed as lesion volume at 25 mg/kg/day, sc measured after 48 hrs postinfection (reference value: 2195 mm3). The data set is classed as functional. As to conditions: route subcutaneous.

Turning to `CO/N=C(\C(=O)N[C@@H]1C(=O)N2C(C(=O)[O-])=C(C[N+]3(C)CCCC3)CS[C@H]12)c1csc(N)n1`, the deltalog10CFU with Pseudomonas aeruginosa [1] is 1; in the data set on Pseudomonas aeruginosa [3], 1.7; in the data set on Pseudomonas aeruginosa [6], 1.7; in the data set on Pseudomonas aeruginosa [7], 1.7; in the data set on Pseudomonas aeruginosa [8], 2.9; in the data set on Pseudomonas aeruginosa [9] it was 2.1. The deltalog10CFU turned out to be 2.1 with Pseudomonas aeruginosa [11] and 1.8 in the data set with Pseudomonas aeruginosa [12]. The MIC (usually the lowest concentration that inhibits growth of the organism) in the data set on Pseudomonas aeruginosa [2] is 4 µg/mL; in the data set on Pseudomonas aeruginosa [4] it was 32 µg/mL. In the data set with Plasma [5], this compound registered a fAUC of 1790 µg·min/mL. In the data set with Plasma [10], this compound yielded a fCmax of 66 µg/mL. In addition, in data set [13], the Tmax (commonly the time from dosing to the highest level) was 7.5 min.
For `C[C@@H](O)[C@H]1C(=O)N2C(C(=O)O)=C(S[C@@H]3CN[C@H](C(=O)N(C)C)C3)[C@H](C)[C@H]12` [MEROPENEM], the fCmax in the data set on Plasma [14] is 11 µg/mL; in the data set with Plasma [10], 72 µg/mL. In addition, the half-life (in general, the time in which the quantity being followed falls by half) amounted to 13.6 min in data set [15] and 8.6 min in [19]. In addition, the deltalog10CFU is reported as -1 in the data set on Pseudomonas aeruginosa [1]; -1.1 with Pseudomonas aeruginosa [3]; 0.7 in the data set with Pseudomonas aeruginosa [6]; -1.1 in the data set with Pseudomonas aeruginosa [7]; 0.5 with Pseudomonas aeruginosa [8]; 0.2 with Pseudomonas aeruginosa [9]. Also, the deltalog10CFU with Pseudomonas aeruginosa [11] is on record as 0.2; in the data set on Pseudomonas aeruginosa [12], -0.9. Also, the “fT>MIC” value in data set [16] was determined as 2 h; in [17] it was 8.5%; in [21], 1.9 h; in data set [29] it was 8%. Also, the MIC was 0.12 µg/mL with Pseudomonas aeruginosa [2] and 0.5 µg/mL with Pseudomonas aeruginosa [4]. Besides, the fAUC amounted to 1837 µg·min/mL in the data set with Plasma [5] and 268 µg·min/mL in the data set with Plasma [22]. Besides, the Activity with Pseudomonas aeruginosa [18] came out at 810 mm3; in the data set on Pseudomonas aeruginosa [20] it was 1030 mm3; with Pseudomonas aeruginosa [23], 1316 mm3; in the data set on Pseudomonas aeruginosa [24], 602 mm3; in the data set with Pseudomonas aeruginosa [26] it was 862 mm3; in the data set with Pseudomonas aeruginosa [27], 1190 mm3. Also, the Activity in the data set with Pseudomonas aeruginosa [28] amounted to 992 mm3; in the data set on Pseudomonas aeruginosa [30], 926 mm3. Further, the Tmax in [25] and in data set [13] was 7.5 min in each case.
